Results: the EternaBench riboswitch data

Tested on: MS2 coat protein
Experiment: apparent Kd, MS2 coat protein; higher = weaker binding; RNA-MaP array; FMN 200 µM where present
In short: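 Two titrations, one without ligand and one with constant ligand, were run with SNAP-549-labelled MS2 coat protein from 0.7 or 1.5 nM, doubling to 3 µM. The targets were designs transcribed by stalled E. coli RNA polymerase on Illumina sequencing-chip clusters, in 100 mM Tris-HCl pH 7.5, 80 mM KCl, 4 mM MgCl2, BSA, DTT, yeast tRNA and Tween-20. The apparent Kd is the median of filtered per-cluster binding-curve fits, with green signal normalised to red-channel RNA signal and control-cluster median Fmax.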

[1] = designed as: OFF switch for flavin mononucleotide, no ligand
[2] = ligand present: flavin mononucleotide, designed as: OFF switch for flavin mononucleotide
[3] = designed as: ON switch for flavin mononucleotide, no ligand
[4] = ligand present: flavin mononucleotide, designed as: ON switch for flavin mononucleotide

Sequence | apparent Kd [1] [nM] | apparent Kd [2] [nM] | apparent Kd [3] [nM] | apparent Kd [4] [nM]
AAGGACAGAGGAUAUACAUAGAUACAGAUUCAUGUAGAACUACAUGAGGAUCACCCAUGUAGAAGGCUGUCCUA | 30.7 | 285 | – | –
GACAUGAGGAUCACCCAUGUCCAACCAGAAGGCCAGGAAUCGGACCCGUGUAUCGGGUUCGAGAUGGAGGAUAUGGGCGCCGAA | – | – | 78.2 | 34.1
UGUCGGAGCAGAGGAUAUAUACAUGAGGAUCACCCAUGUAAAUGAAUGAGCUGGAAACAGCAUGUAUAGAAGGCUGCUCCGACA | 118 | 298 | – | –
CUUUUGUGAGGAUAUUCGUAGUAGGGUCAUGGCACUAUUACGGAGAAGGCACAUGAGGAUCACCCAUGUACCUU | 15.1 | 26.4 | – | –
CGCAAGUCAGGAUAUUCGACUGGUCCAUCUGUGGAUCAGUAGGAGAAGGGACAUGAGGAUCACCCAUGUUUGUU | 30.7 | 46.9 | – | –
GUACAGUAGUGAGGAUAUACGAGAUCGAUAGAUCGGCGAUCCAUUAAUACAUGAGGAUCACCCAUGUAGAAGGCACUUCUGUAC | 5.84 | 82.5 | – | –
UCAUACGUUGAGGAUAUGUCAGUUAGUAUAUUUACAGAAGGCGAUACAUGAGGAUCACCCAUGUUUAUGGGCAU | 219 | 298 | – | –
UAUGGUUAAGUCAGGAUAUACGUGCAGAUAUCUGAGUAGAAGGGACAUGAGGAUCACCCAUGUAUGGUAGUGUU | 79.9 | 132 | – | –
UUGGACGUAGUAGGAUAUGUAGGAUAUUCCUACAUGAGGAUCACCCAUGUUGACAUGGAAGAAGGACAGAAGGACGAUGUCCAU | – | – | 405 | 5.06
GUAGCAUACCGAGGAUAUUCAUAUAAUACAUGAGGAUCACCCAUGUUAUAUAGGCGAAAGCCUUGGGAGAAGGCGGAAUGCUAC | – | – | – | 10.8
AGACAGUCAGGAUAUACAUGAGGAUCACCCAUGUUGAGAUGUGAAAGGGCAGGAAUAGGUAGAAGGGACGAGAG | 34.6 | 33.7 | – | –
UGUUGUAUUACAGGAUAUCUAGUAUUUUUAAUUAGAGAAGGGUAUUCACAUGAGGAUCACCCAUGUAUAUACGAGGAAGUUGUG | – | – | 43.3 | 43.1
GUAAAUCAUGUAGGAUAUGCAUGGCGAAGCUACGCAGAAGGACAUGAGGAUCACCCAUGUCUGUCCGUCUGGAUACAGACGGAC | 24.6 | 195 | – | –
UUGGACGUCGUAGGAUAUGUAGGAUAUUCCUACAUGAGGAUCACCCAUGUUGACAUGGAAGAAGGACAGAACGACGAUGUCCAU | – | – | 172 | 6.07
AGGGUAGUAGGAUAUACAUGAGGAUCACCCAUGUUUCCUUUACGUGACUGGUCCUAGUGUAGAAGGGCUAGCAC | 15.8 | 14.8 | – | –
GCCAGGCAUGUAGGAUAUCCAUUGCGUCGCGUUGGAGAAGGGCAGCACACAUGAGGAUCACCCAUGUGGUCACCCAUGUAGUGU | 612 | 594 | – | –
GUAGCUAUCGGAGGAUAUUUAUACCGGAAACGGACAUGAGGAUCACCCAUGUGGCGAAAGCCUUGGGAGAAGGCCGAUAGCUAC | – | – | 29.7 | 4.23
AAAAAACAUGAGGAUCACCCAUGUCUUUUGACAUGAGGAUAUGUACAGACUUCGGUCUGUACAGAAGGCAUGUAAA | – | – | 511 | 34.7
UGGUACUACGGAGGAUAUCAUGUGUAAACAUGAGGAUCACCCAUGUCGUACGAGAGUACGGAGAUUGAGAAGGCCGUAGUACCU | – | – | 85.4 | 16.7

Sequence | apparent Kd [1] [nM] | apparent Kd [2] [nM] | apparent Kd [3] [nM] | apparent Kd [4] [nM]
UAAUCUCAGAUAGGAUAUAUAGGAUGAUUUAAGACUGAACAUGAGGAUCACCCAUGUGAUUAUCUGUAGAAGGAUCAAUUAGCC | – | – | 476 | 365
CCUAAAAGGAAGGAUAUGCUAGACGAAAGUCUAGCAGAAGGUCCUACAUGAGGAUCACCCAUGUGUCCUAUAGG | 48.5 | 59.4 | – | –
ACCAGGGAUUCAGGAUAUAUUAGCCGAGGCCGCGUAGAAGGGAAAUCCUGACAUGAGGAUCACCCAUGUCGACCCGCCUUCCAA | – | – | 43.3 | 41.9
GCACAUGAGGAUCACCCAUGUGGUCCAGAAGGCCAGAGGAUCUGCUUUUAGCAGGUCCCUCAAAUGGAGGAUAUGGAGGGUUCU | – | – | 261 | 44.7
CUUCUGUGAGGAUAUGUUAGCUCCCAGAAUGUCGCUGGGAGACAGAAGGCACAUGAGGAUCACCCAUGUGGGCG | 35.2 | 175 | – | –
UAUAAUCGAGGAUAUACAUGAGGAUCACCCAUGUGUUGCCGCGUGACAUGAUCGUCAGGUAGAAGGCGAUUAUA | 189 | 39.7 | – | –
UCGCUGCGAGGAUAUACGUGCGCGCGCUCGCGUGCGCGCGUACAUGAGGAUCACCCAUGUAGAAGGCGCGCUGC | 17.1 | 18.3 | – | –
AAAACAUGAGGAUCACCCAUGUAAAGUUCAAACAAUAUGAGUGAGGAUAUACUGAGUUAGUUAUGGUAGAAGGCACUGGGUACA | – | – | 35 | 28.7
AAGGAUAGAGGAUAUACGUAGAUACAGAUUCAUGUAGAACUACAUGAGGAUCACCCAUGUAGAAGGCUAUCCUA | 28.8 | 299 | – | –
CGCACUUAGCGAGGAUAUGUAAAACAUGAGGAUCACCCAUGUGAUUUAGUAUCAAUUUUAAUGAAACAGAAGGCGCUUAGUGCG | 8.26 | 8.91 | – | –
AAUGGGCAGCAGAAGGCAUGUCUACGGACAUGAGGAUCACCCAUGUAGUGAAGCCGAAAGGCGCAUGAGGAUAUGCUGCCCUAA | – | – | 131 | 8.45
CGCGAACAGGCUAACAUGAGGAUCACCCAUGUGGACUCAUGGUAGGAUAUCGGGAAGGAGGAAACCGAGAAGGGCCGGUGAGCA | – | – | 218 | 38.9
AUCAGCUCGUCAGGAUAUACGUCACUGCGUCAGCAGUGUGGUAAGAUCACAUGAGGAUCACCCAUGUAGAAGGGACGAGAUGAU | 13.8 | 247 | – | –
UAUGUGAGAGGAUAUACUGAACCCAACCUAGAUUCUCACGAACAUGAGGAUCACCCAUGUAGAAGGCUCCGUGU | 124 | 394 | – | –
GUAGCAUACCGAGGAUAUUCUGGGCUUAAAUAAACAUGAGGAUCACCCAUGUGGCGAAAGCCUAGGGAGAAGGCGGAAUGCUAC | – | – | 13.7 | 13
UUGAGGUCAGGAUAUGCAUGGCGGGACUUGCGUCGUGGCGUGGAGAAGGGACAUGAGGAUCACCCAUGUGGAGU | 93.1 | 53.4 | – | –
CUUGUUUAUGUAGGAUAUGCCUGGCGUGCCUUUGCAGAAGGACAUGAGGAUCACCCAUGUAACAUGAGGCUCCACCUUGUCGCC | 143 | 141 | – | –
CAAAUUAGCGAGAAGGAGCGCCCGUAGGUACAUGAGGAUCACCCAUGUCCUUUGUGCUCUACGCGCUAGGAUAUCGAUAAACAG | 12.8 | 99.4 | – | –
UCCUACAUGGGAGGAUAUGGGAUGAUAACAUGAGGAUCACCCAUGUUAAAGAUGCCGAGAGGCAACUAGAAGGCCCAUGUAGGU | – | – | 434 | 70.3

Sequence | apparent Kd [1] [nM] | apparent Kd [2] [nM] | apparent Kd [3] [nM] | apparent Kd [4] [nM]
UGGAUCAUGGGAGGAUAUGGGAAGAUACAUGAGGAUCACCCAUGUUUAAGAAUGCCGAGAGGCAACUAGAAGGCCCAUGAUCCU | – | – | 1090 | 47.9
CUCAUGUGCGUCGGCAAGUUAACACAGGAUAUCCGAGAAAACAUGAGGAUCACCCAUGUAACUUCGGAGAAGGGUGAUGAGAGA | – | – | 64.9 | 23.1
AGGAUGCGUGCAGGAUAUCGAGUCGGGAUGGCUCGCGUGGUGUGCCACAUGAGGAUCACCCAUGUCGAGAAGGGCAGGCGGCGC | 535 | 256 | – | –
GAGUCUCUAUUAGAACCGAUACGAACAUGAGGAUCACCCAUGUAGGAUAUGCUAAAAGUUGUGUUGCAGAAGGACAUUUAUCGC | 11.1 | 10.9 | – | –
UUCCUGUCAGGAUAUGACUAGAGGCACGAAAGUGUGUUUAGUUAGAAGGGACAUGAGGAUCACCCAUGUAGUCC | 23.3 | 36.2 | – | –
GGAUAGGACAGAGGAUAUACCUGCUAGAGAUACUAGCAAAAUUUCCUCACAUGAGGAUCACCCAUGUAGAAGGCUGUCCUAUCG | 8.45 | 109 | – | –
CUUUUUUGAGGAUAUUAGUAGUAAAUAAAUAAAAUUACUACUGAGAAGGCACAUGAGGAUCACCCAUGUUCCUC | 16.3 | 26.9 | – | –
UAGAUGGGAGGAUAUACGUAUAUGCAGGUUCGUGUGGUGCUACAUGAGGAUCACCCAUGUAGAAGGCCCGUCUU | – | 38.6 | – | –
AGCAAGUAUACAUGAGGAUCACCCAUGUUUUUUAGGGUUUUCAGAAGGUACAUUUUGAGAUAGAGUAAGGAUAUGAAAUAUGCG | – | – | 101 | 45.7
UUGCGGUCAGGAUAUGCAUGGCGGGACUUGCGUCGUGGCGUGGAGAAGGGACAUGAGGAUCACCCAUGUGGAGG | 97.1 | 99.3 | – | –
GCCAGAGCAGGAUAUUCAAUAAUCCACAUGAGGAUCACCCAUGUCUAGCGAAAGCUAGAGGGAGAAGGGCUCUGGC | 79.3 | 33.7 | – | –
GAAUACCUAGGAUAUACAUGAGGAUCACCCAUGUCAGUAGACUGGGUAAAGUCUCUCAGUAGAAGGAGGACCCG | 109 | 97.8 | – | –
GGUCUGACAUAAGGAUAUGCUCAGGAUAACUGAGCAGAAGGUAUGUGAAAACAUGAGGAUCACCCAUGUGAUCAAUACAGACCA | – | – | 18.8 | 19.5
AGCAGACGAGGAUAUAGAUUUGUUAACAUGAGGAUCACCCAUGUGAUCGAUUUUUCAUAUUUAGAAGGUGUCUGCU | 83.3 | 392 | – | –
GGAAUACAUGAGGAUCACCCAUGUAAGGAUAUGCUGAUUAAAUUGGAUUAAUUAUGCAGCAGAAGGUACAAAAG | 78.7 | 79.6 | – | –
AAUAACAGAGGAUAUACUAUUUUAUGUGUUUAUUGUUUUGAACAUGAGGAUCACCCAUGUAGAAGGCUGAAUAA | 24.6 | 26.1 | – | –
GUUAAACAUGAGGAUCACCCAUGUAAGGAUAUGCUGCGGUAGAGAUGAAGUGAAUGCAGCAGAAGGUACAAUUG | 124 | 109 | – | –
CUCUUGGCAGGAUAUGCAAUUUUAGACAUGAGGAUCACCCAUGUGAUCAUUCCAUAUUAUGCAGAAGGGCCUAAAC | 48.2 | 320 | – | –
